{
  "source": "PubChem BioAssay AID624466",
  "about": "(The Scripps Research Institute Molecular Screening Center, 2012)",
  "note": "In all, about 360,000 compounds went through this assay and about 5,400 (1.5%) were called active. The sample holds actives, similar compounds and a random draw of the others, so the mix is not that of the screen.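 Rule for the calls: active = inhibition above a per-plate cutoff, the mean inhibition of test compounds on that plate plus 3 SD (cut at about 49% in these data); inactive = the rest.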",
  "data": [
    {"molecular_target": "Trace amine-associated receptor 1 (Homo sapiens) (UniProt Q96RJ0)", "sequence (Q96RJ0 whole entry, looked up, the tested form may be a part)": "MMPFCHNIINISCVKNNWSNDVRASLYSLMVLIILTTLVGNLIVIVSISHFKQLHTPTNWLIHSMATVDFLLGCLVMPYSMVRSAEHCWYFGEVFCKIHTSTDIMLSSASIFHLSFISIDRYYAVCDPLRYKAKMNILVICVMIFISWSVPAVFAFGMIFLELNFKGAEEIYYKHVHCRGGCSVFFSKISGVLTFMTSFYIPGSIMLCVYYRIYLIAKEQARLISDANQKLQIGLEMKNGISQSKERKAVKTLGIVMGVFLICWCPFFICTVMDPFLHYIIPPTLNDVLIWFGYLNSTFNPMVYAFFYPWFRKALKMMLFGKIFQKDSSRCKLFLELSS", "experiment": "blockers of beta-PEA-driven TAAR1 calcium signal – Fluo-8 calcium fluorescence, CHO RD-HGA16 cells, primary screen (AID 624466);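 note: 0% = DMSO plus EC80 beta-PEA response and 100% = DMSO alone without agonist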", "conditions": "CHO RD-HGA16 TAAR1, Fluo-8 calcium fluorescence, antagonist; at 3 µM; hits give high values", "outline": "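Test system – hTAAR1-expressing CHO RD-HGA16 cells, Gα16-coupled · Also added – β-PEA at EC80 concentration, post-compound challenge · Compound – 3 µM, single point · Incubation – dye loading 75 min at 37 °C, then 30 min room temperature · Measured by – Fluo-8 intracellular calcium dye fluorescence, real-time kinetic reads · Benchmarks – vehicle and agonist controls · Replicates – singlicate, one well per test compound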", "values": [
      {"compound": "Cc1cc(Cl)ccc1OCCCC(=O)NCc1ccccn1", "inhibition": "2.84% (inactive)"},
      {"compound": "Cc1ccc2c(c1)N(CC(=O)NCCCN1CCCCC1)C(=O)c1cccnc1O2", "inhibition": "-18.1% (inactive)"},
      {"compound": "O=C(c1ccc(C(F)(F)F)cc1)N1CCC(=O)N([C@H](COCc2ccccc2)Cc2ccccc2)CC1", "inhibition": "14.8% (inactive)"},
      {"compound": "CC(=O)Oc1ccc(Cn2c(C)c(C(=O)NCc3ccc(C#N)cc3)sc2=O)cc1", "inhibition": "85.1% (active)"},
      {"compound": "CCCCCCCC[n+]1cccc(C(=O)N2c3c(nc(N)[nH]c3=O)NC(C)C2C)c1", "note": "(configuration not stated)", "inhibition": "-7.7% (inactive)"},
      {"compound": "O=C(CCCCCn1c(=S)[nH]c2cc3c(cc2c1=O)OCO3)N1CCN(c2ccc(F)cc2)CC1", "inhibition": "11.1% (inactive)"},
      {"compound": "Cc1ccc2nc(-c3ccncc3)cc(C(=O)Nc3ccc(OC(F)F)cc3)c2c1", "inhibition": "-4.36% (inactive)"},
      {"compound": "C=CCN1C(=O)C2(OCCCO2)c2cccc(Cl)c21", "inhibition": "3.13% (inactive)"},
      {"compound": "O=C(Nc1ccccc1N1CCOCC1)c1ccc(OCc2cscn2)cc1", "inhibition": "29.3% (inactive)"},
      {"compound": "CCOc1ccc2[nH]c(=O)c(CN(CCCO)S(=O)(=O)c3ccc(F)cc3)cc2c1", "inhibition": "28.9% (inactive)"},
      {"compound": "Cc1cccc(C)c1NC(=O)CNC(=O)Cc1ccc(Br)cc1", "inhibition": "-2.34% (inactive)"},
      {"compound": "Cc1ccc(C(=O)N2CC(=O)Nc3ccccc32)o1", "inhibition": "-3.59% (inactive)"},
      {"compound": "CN=C1SC(CC(=O)Nc2ccc(C(=O)O)cc2)C(=O)N1C", "note": "(configuration not stated)", "inhibition": "-12.5% (inactive)"},
      {"compound": "O=C(CNC(c1ccccc1)c1ccccc1)Nc1ccc(F)cc1", "inhibition": "-11.9% (inactive)"},
      {"compound": "Cc1cc(Br)ccc1NC(=O)c1cnc(N2CCN(c3ccccn3)CC2)c2ccccc12", "inhibition": "67.1% (active)"},
      {"compound": "O=C(NCc1ccccc1)[C@H]1CCCN1C(=O)[C@H]1CCCN1C(=O)N1CCOCC1", "inhibition": "15.4% (inactive)"},
      {"compound": "O=C(NC1CC1)C1=C[C@H](c2c[nH]c3ccccc23)C[C@H](OCc2ccc(CO)cc2)O1", "inhibition": "-9.17% (inactive)"},
      {"compound": "Cc1ccc2nc(-c3ccc(CN4CCC(n5cc(-c6ccccc6)[nH]c5=O)CC4)cc3)c(-c3ccccc3)nc2c1", "inhibition": "14.1% (inactive)"},
      {"compound": "O=c1onc(-c2c(F)cccc2F)n1-c1ccccc1Cl", "inhibition": "4.53% (inactive)"},
      {"compound": "CNC(=O)c1[nH]cnc1C(=O)N[C@@H](CC(C)C)C(=O)OCc1ccccc1", "inhibition": "23.5% (inactive)"},
      {"compound": "CCOC(=O)c1cccc(NC(=O)CN(c2ccc(C)cc2)S(=O)(=O)c2c(C)noc2C)c1", "inhibition": "72.2% (active)"},
      {"compound": "O=C1c2ccccc2S(=O)(=O)N1CC(O)Cn1c2ccccc2c2ccccc21", "note": "(configuration not stated)", "inhibition": "62.3% (active)"},
      {"compound": "Cc1onc(-c2ccccc2)c1-c1nnc(COC(=O)c2ccc(N(C)C)cc2)o1", "inhibition": "73.5% (active)"},
      {"compound": "CCc1c(-c2ccc(F)cc2)ncn1Cc1cccc(-c2ccccc2)c1", "inhibition": "34.5% (inactive)"},
      {"compound": "COc1cccc(CNC(=O)[C@H]2CCCN2C(=O)[C@H]2CCCN2C(=O)C2CCCCC2)c1", "inhibition": "-16.5% (inactive)"},
      {"compound": "Fc1ccccc1/C=N/Nc1cc(N2CCCCC2)ncn1", "inhibition": "-0.85% (inactive)"},
      {"compound": "COc1ccc(C(=O)OCC(=O)c2ccc(C)c(S(=O)(=O)N3CCOCC3)c2)cc1OC", "inhibition": "47.7% (inactive)"},
      {"compound": "Cc1c(C(=O)Nc2cccc(S(=O)(=O)N3CCOCC3)c2)oc2ccccc12", "inhibition": "13.3% (inactive)"},
      {"compound": "CCCCn1nc(C(=O)Nc2ccc(S(=O)(=O)Nc3ncccn3)cc2)c2ccccc2c1=O", "inhibition": "-40.3% (inactive)"},
      {"compound": "O=C(NCc1ccccc1)[C@H]1CCCN1C(=O)[C@H]1CCCN1C(=O)c1cc(F)cc(F)c1", "inhibition": "-9.09% (inactive)"},
      {"compound": "CCCCCCCCNS(=O)(=O)CCNC1CCCCC1", "inhibition": "-6.98% (inactive)"},
      {"compound": "COc1ccc(-n2nc(C(=O)NCC(=O)N3CCC(C(N)=O)CC3)c3ccccc3c2=O)cc1OC", "inhibition": "1.2% (inactive)"},
      {"compound": "Cn1c(=O)c2c(ncn2CC(=O)N/N=C/c2cn[nH]c2-c2ccc(F)cc2)n(C)c1=O", "inhibition": "2.24% (inactive)"},
      {"compound": "C[C@H](NC(=O)c1nc[nH]c1C(=O)NCC(=O)OC(C)(C)C)C(=O)OCc1ccccc1", "inhibition": "60.9% (active)"},
      {"compound": "COc1cccc(-c2nc3nc(C)cc(C)n3c2NC2CCCCC2)c1", "inhibition": "-7.98% (inactive)"},
      {"compound": "NS(=O)(=O)c1cccc(NC(=O)COC(=O)c2cc([N+](=O)[O-])ccc2N2CCCC2)c1", "inhibition": "7.66% (inactive)"},
      {"compound": "COc1ccc(C(C(=O)NCc2ccccc2)N(Cc2cccs2)C(=O)c2cnccn2)cc1", "note": "(configuration not stated)", "inhibition": "53.3% (active)"},
      {"compound": "COc1ccc(-c2ccc(CCC(=O)O)n2-c2ccc(O)cc2)cc1", "inhibition": "-5.35% (inactive)"},
      {"compound": "N#C/C(=C\\c1ccc(N2CCOCC2)o1)C(=O)N1CCOCC1", "inhibition": "-12.1% (inactive)"},
      {"compound": "Cc1cccc(C)c1NC(=O)N1CC=C(n2c(=O)[nH]c3ccccc32)CC1", "inhibition": "17.3% (inactive)"},
      {"compound": "Cc1ccc(-c2nnc(SCC(=O)N/N=C/c3cccs3)n2-c2ccc(C)cc2)cc1", "inhibition": "7.24% (inactive)"},
      {"compound": "Cc1cccc(N(C)C(=O)CN2C(=O)COc3ccc(S(=O)(=O)N4CCCCCC4)cc32)c1", "inhibition": "28.5% (inactive)"}
    ]}
  ]
}
